Data set [1] has as its system HeLa. As to the kind of experiment: Cytostatic activity against human HeLa cells […] by cell counting. It counts as functional, cell-based.
The test system of data set [2] is L1210. As to the kind of experiment: Ratio of IC50 for thymidine-kinase deficient mouse L1210 cells to IC50 for mouse L1210/0 cells after 48 hrs by cell counting. It counts as functional. Summed up:
(§1)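 Murine L1210/0 cells were compared with L1210/TK cells, selected for resistance to 5-bromo-2'-dUrd, and with L1210.Hyor cells, chronically infected with Mycoplasma hyorhinis. Cells were grown in DMEM with 10% FBS, 10 mM Hepes and 1 mM pyruvate at 37 °C and 5% CO2, then seeded at 60 000 cells/well with compound. They were Coulter-counted after 48 h. […] Mean of 2–4 experiments.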

Data set [3] relates to HeLa. As to the kind of experiment: Ratio of IC50 for thymidine-kinase deficient human HeLa cells to IC50 for human HeLa cells by cell counting.
A short description of data set [4]: Cytostatic activity against mouse L1210/0 cells after 48 hrs by cell counting. The format is functional, cell-based. The note with it: L1210/0, 48 h. Summed up:
(§2)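 Suspension leukemia cells in DMEM with 10% FBS, 10 mM Hepes and 1 mM sodium pyruvate at 37 °C under 5% CO2. Seeded at 60 000 cells/well with graded compound levels. Grown 48 h (L1210) or 72 h (CEM), then counted by Coulter counter. Mean ± SD of two to four independent experiments.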

Data set [5] relates to HeLa. Briefly: Cytostatic activity against thymidine-kinase deficient human HeLa cells […]. It counts as functional, cell-based.
The test system of data set [6] is CCRF-CEM. As to the kind of experiment: Cytostatic activity against thymidine-kinase deficient human CEM cells after 72 hrs by cell counting. The format is functional, cell-based. Summed up:
as §2

Data set [7] deals with CCRF-CEM. As to the kind of experiment: Cytostatic activity against human CEM/0 cells after 72 hrs by cell counting. The format is functional, cell-based. Summed up: (§3)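 Suspension leukemia cells in DMEM with 10% FBS, 10 mM Hepes and 1 mM sodium pyruvate at 37 °C under 5% CO2. Seeded at 60 000 cells/well with graded compound levels. Grown 48 h (L1210) or 72 h (CEM), then counted by Coulter counter. […] Mean ± SD of two to four independent experiments.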

The subject of data set [8] is L1210. Briefly: Ratio of IC50 for Mycoplasma hyorhinis-infected mouse L1210 cells to IC50 for mouse L1210/0 cells after 48 hrs by cell counting. The format is functional. Summed up:
as §1

The test system of data set [9] is L1210. As to the kind of experiment: Cytostatic activity against Mycoplasma hyorhinis-infected mouse L1210 cells after 48 hrs by cell counting. It counts as functional, cell-based. The note with it: L1210, 48 h. Summed up: as §2
Data set [10] deals with L1210. Briefly: Cytostatic activity against thymidine-kinase deficient mouse L1210 cells after 48 hrs by cell counting. It counts as functional, cell-based. The note with it: L1210, 48 h. Summed up:
as §2

Data set [11] is described as follows: Half life in Trizma buffer at pH 7.6 at 3 mg by [31P]NMR spectroscopy in presence of carboxypeptidase Y. The format is physicochemical. The note with it: yeast (Saccharomyces cerevisiae). Summed up: (§4)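 Compound (3.0 mg) in acetone-d6 with Trizma buffer pH 7.6. A control 31P NMR spectrum (202 MHz) was taken at 25 °C, then defrosted carboxypeptidase Y (0.1 mg in Trizma) added. Spectra recorded every 7 min over 14 h at 25 °C to follow conversion to metabolites. Half-life was estimated from these spectra.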

The nature of data set [12]: Ratio of 5-FU IC50 to compound IC50 for mouse L1210/0 cells after 48 hrs by cell counting. The format is functional.
Data set [13] in a line: Drug metabolism in Trizma buffer at pH 7.6 assessed as metabolite 5-Fluoro-2'-deoxyuridine-5'-O-[1-naphthyl(L-alaninyl)]phosphate formation at 3 mg measured every 7 mins over 14 hrs by [31P]NMR spectroscopy in presence of carboxypeptidase Y. It counts as physicochemical. The note with it: pH 7.6, 14 h. Summed up:
as §4

A short description of data set [14]: Drug metabolism in Trizma buffer at pH 7.6 assessed as metabolite 5-Fluoro-2'deoxyuridine 5'-O-[(L-Alaninyl)]phosphate formation at 3 mg measured after 45 mins by [31P]NMR spectroscopy in presence of carboxypeptidase Y. It counts as physicochemical. The following applies: pH 7.6, 0.75 h. Summed up: as §4
The subject of data set [15] is L1210. As to the kind of experiment: Ratio of FUDR IC50 to compound IC50 for thymidine-kinase deficient mouse L1210 cells after 48 hrs by cell counting. It counts as functional.
A short description of data set [16]: Hydrolytic stability in aqueous buffer at pH 1 at 2.6 mg measured every 12 mins over 14 hrs by [31P]NMR spectroscopy. The format is physicochemical. The note with it: pH 1, 14 h. Summed up:
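Compound (2.6 mg) in methanol-d4 with pH 1 buffer made from equal parts 0.2 M HCl and 0.2 M KCl. 31P NMR at 37 °C, spectra recorded every 12 min over 14 h.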

Data set [17] has as its system CCRF-CEM. As to the kind of experiment: Cytostatic activity against human CEM cells expressing human ENT1 transporter after 72 hrs by cell counting. It counts as functional, cell-based. Summed up:
as §3

The test system of data set [18] is CCRF-CEM. As to the kind of experiment: Cytostatic activity against human CEM cells expressing human ENT1 transporter after 72 hrs by cell counting in presence of dipyridamole. It counts as functional, cell-based. Summed up:
(§5)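 CEM/hEnt-1 cells with 10 μM dipyridamole or 10 μM NBMPR added alongside graded compound levels, in DMEM with 10% FBS, 10 mM Hepes and 1 mM sodium pyruvate at 37 °C under 5% CO2. Seeded at 60 000 cells/well, counted by Coulter counter after 3 days.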

The nature of data set [19]: Stability of the compound in potassium phosphate buffer at pH 7.4 assessed as E.coli thymidine phosphorylase-mediated release of 5-FU after 5 mins by [19F] NMR spectroscopy. The format is ADME. The following applies: pH 7.4, 5 min. Summed up: (§6)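 Compound (6.0 mg) in methanol-d4 plus 300 mM potassium phosphate buffer pH 7.4. […] 19F NMR recorded at 5 min, 14 h and 72 h at 25 °C, with 5-FU identified by its signal near δF 169.50 ppm.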

In data set [20] the test system is CCRF-CEM. Briefly: Cytostatic activity against ENT1 transporter-deficient human CEM cells after 72 hrs by cell counting. The format is functional, cell-based. Summed up: as §3
Data set [21] is described as follows: Hydrolytic stability in aqueous buffer at pH 8 at 4.5 mg measured every 12 mins over 14 hrs by [31P]NMR spectroscopy. It counts as physicochemical. The note with it: pH 8, 14 h. Summed up:
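Compound (4.5 mg) in methanol-d4 with pH 8 buffer (0.1 M Na2HPO4 adjusted with 0.1 M HCl). In situ 31P NMR (202 MHz) at 37 °C, spectra recorded every 12 min over 14 h.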

The test system of data set [22] is CCRF-CEM. Briefly: Ratio of IC50 for human CEM cells expressing human ENT1 transporter in presence of NBMPR to IC50 for human CEM cells expressing human ENT1 transporter. It counts as functional. Summed up:
(§7)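 Human T-lymphocyte CEM cells with (CEM/hEnt-1) or lacking (CEM/hEnt-0) the hENT1 transporter were seeded at 60 000 cells/well with graded compound concentrations. Transporter-inhibition runs added dipyridamole (10 μM) or NBMPR (10 μM) to CEM/hEnt-1 cells. […] Ratios are formed against untreated CEM/hEnt-1 IC50. Mean of 2–4 experiments.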

Data set [23] is described as follows: Stability of the compound in potassium phosphate buffer at pH 7.4 assessed as E.coli thymidine phosphorylase-mediated release of 5-FU after 14 to 72 hrs by [19F] NMR spectroscopy. It counts as ADME. Summed up:
as §6

Data set [24] relates to CCRF-CEM. Briefly: Cytostatic activity against human CEM cells expressing human ENT1 transporter after 72 hrs by cell counting in presence of NBMPR. It counts as functional, cell-based. Summed up: as §5
Data set [25] relates to CCRF-CEM. As to the kind of experiment: Ratio of IC50 for human CEM cells expressing human ENT1 transporter in presence of dipyridamole to IC50 for human CEM cells expressing human ENT1 transporter. It counts as functional. Summed up: as §7
Data set [26] concerns CCRF-CEM. Briefly: Ratio of IC50 for ENT1 transporter-deficient human CEM cells to IC50 for human CEM cells expressing human ENT1 transporter after 72 hrs by cell counting. The format is functional. Summed up: as §7
Data set [27] is described as follows: Stability in DMSO/D2O assessed as parent compound at 5 mg measured after 13 hrs 30 mins by [31P]NMR spectroscopy in presence of human serum. It counts as ADME. The note with it: read-out: Stability. Summed up: (§8)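 Compound (5.0 mg) dissolved in DMSO plus D2O and a control 31P NMR spectrum taken at 37 °C. Previously defrosted human serum then added. Spectra taken every 15 min over 14 h at 37 °C and processed by Lorentz-Gauss deconvolution. Parent and metabolite peaks were tracked by chemical shift.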

A short description of data set [28]: Drug metabolism in DMSO/D2O assessed as metabolite 5-Fluoro-2'-deoxyuridine-5'-O-[1-naphthyl(L-alaninyl)]phosphate formation at 5 mg measured after 6 hrs 45 mins by [31P]NMR spectroscopy in presence of human serum. The format is ADME. Summed up: as §8
Data set [29] is described as follows: Drug metabolism in DMSO/D2O assessed as metabolite 5-Fluoro-2'deoxyuridine 5'-O-[(L-Alaninyl)]phosphate formation at 5 mg measured after 11 hrs 30 mins by [31P]NMR spectroscopy in presence of human serum. It counts as ADME. Summed up: as §8

Broadly, the IC50 is the midpoint of a concentration-inhibition curve. What is called half-life is how long it takes for the measured level to halve.

Molecules are shown by their SMILES.

Take `COC(=O)[C@H](C)NP(=O)(OC[C@H]1O[C@@H](n2cc(F)c(=O)[nH]c2=O)C[C@@H]1O)Oc1ccccc1` (mixture of isomers): the IC50 with HeLa [1] is 280 nM; in data set [4], 40 nM; with HeLa [5], 4.7 µM; in the data set on CCRF-CEM [6], 35000 nM; in the data set with CCRF-CEM [7], 700 nM; in the data set with L1210 [9] it was 870 nM. In the data set on L1210 [10], this compound displayed an IC50 of 41000 nM. The “Ratio IC50” value with L1210 [2] was determined as 2000; in the data set on HeLa [3] it was 15; in the data set with L1210 [8], 22.
Turning to `CCCCCOC(=O)[C@H](C)NP(=O)(OC[C@H]1O[C@@H](n2cc(F)c(=O)[nH]c2=O)C[C@@H]1O)Oc1cccc2ccccc12` (mixture of isomers), the IC50 with HeLa [1] was 29 nM; in data set [4] it was 2.1 nM; in the data set on HeLa [5] it was 0.44 µM; in the data set on CCRF-CEM [6] it was 280 nM; in the data set on CCRF-CEM [7], 15 nM; with L1210 [9] it was 6 nM. In addition, the IC50 in the data set on L1210 [10] is 130 nM. For the same compound, the “Ratio IC50” value in the data set with L1210 [2] is recorded as 40; in data set [12], 100; in the data set with L1210 [8] it was 2.9. Besides, the half-life in data set [11] is less than 5 min. Further, the Drug metabolism result in [13] and in [14] was “Active” throughout.
With `C[C@H](NP(=O)(OC[C@H]1O[C@@H](n2cc(F)c(=O)[nH]c2=O)C[C@@H]1O)Oc1ccccc1)C(=O)OC1CCCCC1` (mixture of isomers), the IC50 stood at 180 nM with HeLa [1]; 32 nM in data set [4]; 5.9 µM in the data set with HeLa [5]; 1200 nM with CCRF-CEM [6]; 170 nM in the data set with CCRF-CEM [7]; 40 nM in the data set on L1210 [9]. The same compound came in with an IC50 with L1210 [10] of 140 nM. Further, the “Ratio IC50” value with L1210 [15] amounted to 21; in the data set with L1210 [8], 1.25.
Consider `C[C@H](NP(=O)(OC[C@H]1O[C@@H](n2cc(F)c(=O)[nH]c2=O)C[C@@H]1O)Oc1ccccc1)C(=O)OCc1ccccc1` (mixture of isomers), for which the Stability entry in [16], in data set [19], in data set [21] and in data set [23] was “Stable” each time. Moreover, the IC50 was 130 nM in the data set on HeLa [1]; 26 nM in data set [4]; 19 µM with HeLa [5]; 22000 nM in the data set with CCRF-CEM [6]; 180 nM in the data set on CCRF-CEM [7]; 130 nM in the data set on CCRF-CEM [17]. Further, the IC50 was 150 nM in the data set on L1210 [9]; 660 nM with CCRF-CEM [18]; 1400 nM in the data set with CCRF-CEM [20]; 720 nM in the data set with CCRF-CEM [24]; 13000 nM in the data set on L1210 [10]. The “Ratio IC50” value was determined as 5.8 in the data set on L1210 [8], 2 in the data set on CCRF-CEM [22], 2 with CCRF-CEM [25] and 7 with CCRF-CEM [26].
On to `CCOC(=O)[C@H](C)NP(=O)(OC[C@H]1O[C@@H](n2cc(F)c(=O)[nH]c2=O)C[C@@H]1O)Oc1cccc2ccccc12` (mixture of isomers), for which the IC50 came out at 220 nM in the data set with HeLa [1]; 28 nM in data set [4]; 2.8 µM in the data set with HeLa [5]; 1600 nM with CCRF-CEM [6]; 250 nM in the data set with CCRF-CEM [7]; 95 nM with L1210 [9]. Also, in the data set on L1210 [10], the IC50 worked out at 360 nM. Besides, in the data set with L1210 [8], the “Ratio IC50” value stood at 3.4. Further, in [27], the remaining at 13.5 h amounted to 96%. Further, the Drug metabolism entry in [28] and in data set [29] was “Active” each time.

For the origin of these results see ChEMBL document CHEMBL2177092, “Phosphoramidate ProTides of the anticancer agent FUDR successfully deliver the preformed bioactive monophosphate in cells and confer advantage over the parent nucleoside” (J Med Chem, 2011).
